Test results published in ChEMBL document CHEMBL1687804, “Comparative efficacies of human simulated exposures of telavancin and vancomycin against methicillin-resistant Staphylococcus aureus with a range of vancomycin MICs in a murine pneumonia model” (Antimicrob Agents Chemother, 2010).
In brackets after ≈: the same amount, converted by molar mass. Activity calls are given as the source filed them. The calls are words filed in the database; no cut-off is given here.

Key:
Staphylococcus aureus [1] = assay: Antibacterial activity against vancomycin-intermediate Staphylococcus aureus isolate 453 (NRS23) by broth microdilution assay; assay type: functional
Method in brief: (§1)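 MIC by broth microdilution using dry-form panels, run in triplicate per isolate; modal MIC reported. Isolates were stored at −80°C in skim milk and subcultured twice on Trypticase soy agar with 5% sheep blood at 35°C before use.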

Staphylococcus aureus [2] = assay: Antibacterial activity against vancomycin-heteroresistant Staphylococcus aureus isolate 443 by broth microdilution assay; assay type: functional; method in brief: as §1
Staphylococcus aureus [3] = assay: Antibacterial activity against community-associated methicillin-resistant Staphylococcus aureus isolate 145 by broth microdilution assay; assay type: functional; method in brief: as §1
Staphylococcus aureus [4] = assay: Antibacterial activity against vancomycin-intermediate Staphylococcus aureus isolate 454 (NRS404) by broth microdilution assay; assay type: functional; method in brief: as §1
Staphylococcus aureus [5] = assay: Antibacterial activity against hospital-associated methicillin-resistant Staphylococcus aureus isolate 412 by broth microdilution assay; assay type: functional; method in brief: as §1
Staphylococcus aureus [6] = assay: Antibacterial activity against hospital-associated methicillin-resistant Staphylococcus aureus isolate 336 by broth microdilution assay; assay type: functional; method in brief: as §1
Staphylococcus aureus [7] = assay: Antibacterial activity against vancomycin-heteroresistant Staphylococcus aureus isolate 38 (Mu3) by broth microdilution assay; assay type: functional; method in brief: as §1
Staphylococcus aureus [8] = assay: Antibacterial activity against hospital-associated methicillin-resistant Staphylococcus aureus isolate 360 by broth microdilution assay; assay type: functional; method in brief: as §1
Staphylococcus aureus [9] = assay: Antibacterial activity against vancomycin-intermediate Staphylococcus aureus isolate 440 (A6298) by broth microdilution assay; assay type: functional; method in brief: as §1
Staphylococcus aureus [10] = assay: Antibacterial activity against community-associated methicillin-resistant Staphylococcus aureus isolate 156 by broth microdilution assay; assay type: functional; method in brief: as §1
Staphylococcus aureus [11] = assay: Antibacterial activity against vancomycin-intermediate Staphylococcus aureus isolate 435 by broth microdilution assay; assay type: functional; method in brief: as §1
Staphylococcus aureus [12] = assay: Antibacterial activity against hospital-associated methicillin-resistant Staphylococcus aureus isolate 56 (494) by broth microdilution assay; assay type: functional; method in brief: as §1
Staphylococcus aureus [13] = assay: Antibacterial activity against hospital-associated methicillin-resistant Staphylococcus aureus isolate 152 by broth microdilution assay; assay type: functional; method in brief: as §1
Staphylococcus aureus [14] = assay: Antibacterial activity against vancomycin-heteroresistant Staphylococcus aureus isolate 443 infected in neutropenic BALB/c mouse lung infection model assessed as reduction of CFU at 40 mg/kg, sc administered every 12 hrs measured after 48 hrs; further: unit not given here
Staphylococcus aureus [15] = assay: Antibacterial activity against vancomycin-heteroresistant Staphylococcus aureus isolate 443 infected in neutropenic BALB/c mouse lung infection model assessed as reduction of CFU at 40 mg/kg, sc administered every 12 hrs measured after 24 hrs; further: unit not given here
Staphylococcus aureus [16] = assay: Antibacterial activity against vancomycin-intermediate Staphylococcus aureus isolate 454 (NRS404) infected in neutropenic BALB/c mouse lung infection model assessed as reduction of CFU at 40 mg/kg, sc administered every 12 hrs measured after 48 hrs; further: unit not given here
Staphylococcus aureus [17] = assay: Antibacterial activity against community-associated methicillin-resistant Staphylococcus aureus isolate 145 infected in neutropenic BALB/c mouse lung infection model assessed as reduction of CFU at 40 mg/kg, sc administered every 12 hrs measured after 48 hrs; further: unit not given here
Staphylococcus aureus [18] = assay: Antibacterial activity against hospital-associated methicillin-resistant Staphylococcus aureus isolate 336 infected in neutropenic BALB/c mouse lung infection model assessed as reduction of CFU at 40 mg/kg, sc administered every 12 hrs measured after 24 hrs; further: unit not given here
Staphylococcus aureus [19] = assay: Antibacterial activity against hospital-associated methicillin-resistant Staphylococcus aureus isolate 336 infected in neutropenic BALB/c mouse lung infection model assessed as reduction of CFU at 40 mg/kg, sc administered every 12 hrs measured after 48 hrs; further: unit not given here
Staphylococcus aureus [20] = assay: Antibacterial activity against hospital-associated methicillin-resistant Staphylococcus aureus isolate 412 infected in neutropenic BALB/c mouse lung infection model assessed as reduction of CFU at 40 mg/kg, sc administered every 12 hrs measured after 24 hrs; further: unit not given here
Staphylococcus aureus [21] = assay: Antibacterial activity against vancomycin-intermediate Staphylococcus aureus isolate 435 infected in neutropenic BALB/c mouse lung infection model assessed as reduction of CFU at 40 mg/kg, sc administered every 12 hrs measured after 24 hrs; further: unit not given here
Staphylococcus aureus [22] = assay: Antibacterial activity against hospital-associated methicillin-resistant Staphylococcus aureus isolate 152 infected in neutropenic BALB/c mouse lung infection model assessed as reduction of CFU at 40 mg/kg, sc administered every 12 hrs measured after 24 hrs; further: unit not given here
Staphylococcus aureus [23] = assay: Antibacterial activity against vancomycin-heteroresistant Staphylococcus aureus isolate 38 (Mu3) infected in neutropenic BALB/c mouse lung infection model assessed as reduction of CFU at 40 mg/kg, sc administered every 12 hrs measured after 24 hrs
Staphylococcus aureus [24] = assay: Antibacterial activity against vancomycin-intermediate Staphylococcus aureus isolate 454 (NRS404) infected in neutropenic BALB/c mouse lung infection model assessed as reduction of CFU at 40 mg/kg, sc administered every 12 hrs measured after 24 hrs; further: unit not given here
Staphylococcus aureus [25] = assay: Antibacterial activity against vancomycin-intermediate Staphylococcus aureus isolate 440 (A6298) infected in neutropenic BALB/c mouse lung infection model assessed as reduction of CFU at 40 mg/kg, sc administered every 12 hrs measured after 24 hrs
Staphylococcus aureus [26] = assay: Antibacterial activity against vancomycin-intermediate Staphylococcus aureus isolate 440 (A6298) infected in neutropenic BALB/c mouse lung infection model assessed as reduction of CFU at 40 mg/kg, sc administered every 12 hrs measured after 48 hrs
Staphylococcus aureus [27] = assay: Antibacterial activity against community-associated methicillin-resistant Staphylococcus aureus isolate 145 infected in neutropenic BALB/c mouse lung infection model assessed as reduction of CFU at 40 mg/kg, sc administered every 12 hrs measured after 24 hrs; further: unit not given here
Staphylococcus aureus [28] = assay: Antibacterial activity against vancomycin-intermediate Staphylococcus aureus isolate 453 (NRS23) infected in neutropenic BALB/c mouse lung infection model assessed as reduction of CFU at 40 mg/kg, sc administered every 12 hrs measured after 24 hrs; further: unit not given here
Staphylococcus aureus [29] = assay: Antibacterial activity against community-associated methicillin-resistant Staphylococcus aureus isolate 156 infected in neutropenic BALB/c mouse lung infection model assessed as reduction of CFU at 40 mg/kg, sc administered every 12 hrs measured after 24 hrs; further: unit not given here
Staphylococcus aureus [30] = assay: Antibacterial activity against vancomycin-intermediate Staphylococcus aureus isolate 435 infected in neutropenic BALB/c mouse lung infection model assessed as reduction of CFU at 40 mg/kg, sc administered every 12 hrs measured after 48 hrs; further: unit not given here
Staphylococcus aureus [31] = assay: Antibacterial activity against hospital-associated methicillin-resistant Staphylococcus aureus isolate 56 (494) infected in neutropenic BALB/c mouse lung infection model assessed as reduction of CFU at 40 mg/kg, sc administered every 12 hrs measured after 24 hrs; further: unit not given here
Staphylococcus aureus [32] = assay: Antibacterial activity against vancomycin-intermediate Staphylococcus aureus isolate 453 (NRS23) infected in neutropenic BALB/c mouse lung infection model assessed as reduction of CFU at 40 mg/kg, sc administered every 12 hrs measured after 48 hrs; further: unit not given here
Staphylococcus aureus [33] = assay: Antibacterial activity against hospital-associated methicillin-resistant Staphylococcus aureus isolate 360 infected in neutropenic BALB/c mouse lung infection model assessed as reduction of CFU at 40 mg/kg, sc administered every 12 hrs measured after 24 hrs

## CN(C)c1cc(NC(=O)CNC(C)(C)C)c(O)c2c1C[C@H]1C[C@H]3[C@H](N(C)C)C(O)=C(C(N)=O)C(=O)[C@@]3(O)C(O)=C1C2=O [TIGECYCLINE]
Staphylococcus aureus [1]
  MIC: 0.125 µg/mL (≈ 0.213 µM)
Staphylococcus aureus [2]
  MIC: 0.25 µg/mL (≈ 0.427 µM)
Staphylococcus aureus [3]
  MIC: 0.25 µg/mL (≈ 0.427 µM)
Staphylococcus aureus [4]
  MIC: 0.125 µg/mL (≈ 0.213 µM)
Staphylococcus aureus [5]
  MIC: 0.25 µg/mL (≈ 0.427 µM)
Staphylococcus aureus [6]
  MIC: 0.5 µg/mL (≈ 0.854 µM)
Staphylococcus aureus [7]
  MIC: 0.5 µg/mL (≈ 0.854 µM)
Staphylococcus aureus [8]
  MIC: 0.25 µg/mL (≈ 0.427 µM)
Staphylococcus aureus [9]
  MIC: 0.125 µg/mL (≈ 0.213 µM)
Staphylococcus aureus [10]
  MIC: 0.125 µg/mL (≈ 0.213 µM)
Staphylococcus aureus [11]
  MIC: 0.25 µg/mL (≈ 0.427 µM)
Staphylococcus aureus [12]
  MIC: 0.5 µg/mL (≈ 0.854 µM)
Staphylococcus aureus [13]
  MIC: 0.25 µg/mL (≈ 0.427 µM)

## CCCCCCCCCC(=O)N[C@@H](Cc1c[nH]c2ccccc12)C(=O)N[C@H](CC(N)=O)C(=O)N[C@@H](CC(=O)O)C(=O)N[C@@H]1C(=O)NCC(=O)N[C@@H](CCCN)C(=O)N[C@@H](CC(=O)O)C(=O)N[C@H](C)C(=O)N[C@@H](CC(=O)O)C(=O)NCC(=O)N[C@H](CO)C(=O)N[C@@H]([C@H](C)CC(=O)O)C(=O)N[C@@H](CC(=O)c2ccccc2N)C(=O)O[C@@H]1C
Staphylococcus aureus [1]
  MIC: 1 µg/mL (≈ 0.617 µM)
Staphylococcus aureus [2]
  MIC: 0.5 µg/mL (≈ 0.309 µM)
Staphylococcus aureus [3]
  MIC: 0.5 µg/mL (≈ 0.309 µM)
Staphylococcus aureus [4]
  MIC: 1 µg/mL (≈ 0.617 µM)
Staphylococcus aureus [5]
  MIC: 0.5 µg/mL (≈ 0.309 µM)
Staphylococcus aureus [6]
  MIC: 0.5 µg/mL (≈ 0.309 µM)
Staphylococcus aureus [7]
  MIC: 0.5 µg/mL (≈ 0.309 µM)
Staphylococcus aureus [8]
  MIC: 0.5 µg/mL (≈ 0.309 µM)
Staphylococcus aureus [9]
  MIC: 1 µg/mL (≈ 0.617 µM)
Staphylococcus aureus [10]
  MIC: 0.5 µg/mL (≈ 0.309 µM)
Staphylococcus aureus [11]
  MIC: 0.5 µg/mL (≈ 0.309 µM)
Staphylococcus aureus [12]
  MIC: 0.5 µg/mL (≈ 0.309 µM)
Staphylococcus aureus [13]
  MIC: 0.5 µg/mL (≈ 0.309 µM)

## O=C(O)c1cn(C2CC2)c2cc(N3CCNCC3)c(F)cc2c1=O [CIPROFLOXACIN]
Staphylococcus aureus [1]
  MIC: ≥ 16 µg/mL
Staphylococcus aureus [2]
  MIC: ≥ 16 µg/mL
Staphylococcus aureus [3]
  MIC: 8 µg/mL (≈ 24.1 µM)
Staphylococcus aureus [4]
  MIC: ≥ 16 µg/mL
Staphylococcus aureus [5]
  MIC: ≥ 16 µg/mL
Staphylococcus aureus [6]
  MIC: ≥ 16 µg/mL
Staphylococcus aureus [7]
  MIC: ≥ 16 µg/mL
Staphylococcus aureus [8]
  MIC: ≥ 16 µg/mL
Staphylococcus aureus [9]
  MIC: ≥ 16 µg/mL
Staphylococcus aureus [10]
  MIC: ≥ 16 µg/mL
Staphylococcus aureus [11]
  MIC: ≥ 16 µg/mL
Staphylococcus aureus [12]
  MIC: 0.5 µg/mL (≈ 1.51 µM)
Staphylococcus aureus [13]
  MIC: 0.5 µg/mL (≈ 1.51 µM)

## CCCCCCCCCCNCCN[C@@]1(C)C[C@H](O[C@H]2[C@H](Oc3c4cc5cc3Oc3ccc(cc3Cl)[C@@H](O)[C@@H](NC(=O)[C@@H](CC(C)C)NC)C(=O)N[C@@H](CC(N)=O)C(=O)N[C@H]5C(=O)N[C@H]3C(=O)N[C@H](C(=O)N[C@H](C(=O)O)c5cc(O)c(CNCP(=O)(O)O)c(O)c5-c5cc3ccc5O)[C@H](O)c3ccc(c(Cl)c3)O4)O[C@H](CO)[C@@H](O)[C@@H]2O)O[C@@H](C)[C@H]1O [TELAVANCIN]
Staphylococcus aureus [14]
  Activity: inactive
Staphylococcus aureus [15]
  Activity: Active
Staphylococcus aureus [1]
  MIC: 1 µg/mL (≈ 0.57 µM)
Staphylococcus aureus [2]
  MIC: 0.5 µg/mL (≈ 0.285 µM)
Staphylococcus aureus [16]
  Activity: Active
Staphylococcus aureus [17]
  Activity: inactive
Staphylococcus aureus [3]
  MIC: 0.5 µg/mL (≈ 0.285 µM)
Staphylococcus aureus [18]
  Activity: Active
Staphylococcus aureus [19]
  Activity: inactive
Staphylococcus aureus [4]
  MIC: 1 µg/mL (≈ 0.57 µM)
Staphylococcus aureus [5]
  MIC: 0.5 µg/mL (≈ 0.285 µM)
Staphylococcus aureus [20]
  Activity: Active
Staphylococcus aureus [21]
  Activity: Active
Staphylococcus aureus [22]
  Activity: Active
Staphylococcus aureus [6]
  MIC: 0.5 µg/mL (≈ 0.285 µM)
Staphylococcus aureus [23]
  Activity: Active
Staphylococcus aureus [24]
  Activity: Active
Staphylococcus aureus [25]
  Activity: Active
Staphylococcus aureus [26]
  Activity: Active
Staphylococcus aureus [7]
  MIC: 0.5 µg/mL (≈ 0.285 µM)
Staphylococcus aureus [8]
  MIC: 0.5 µg/mL (≈ 0.285 µM)
Staphylococcus aureus [9]
  MIC: 1 µg/mL (≈ 0.57 µM)
Staphylococcus aureus [10]
  MIC: 0.5 µg/mL (≈ 0.285 µM)
Staphylococcus aureus [27]
  Activity: Active
Staphylococcus aureus [28]
  Activity: Active
Staphylococcus aureus [29]
  Activity: Active
Staphylococcus aureus [30]
  Activity: inactive
Staphylococcus aureus [11]
  MIC: 1 µg/mL (≈ 0.57 µM)
Staphylococcus aureus [12]
  MIC: 0.5 µg/mL (≈ 0.285 µM)
Staphylococcus aureus [13]
  MIC: 0.25 µg/mL (≈ 0.142 µM)
Staphylococcus aureus [31]
  Activity: Active
Staphylococcus aureus [32]
  Activity: Active
Staphylococcus aureus [33]
  Activity: Active

## CCC[C@@H]1C[C@@H](C(=O)N[C@@H]([C@H]2O[C@H](SC)[C@H](O)[C@@H](O)[C@H]2O)[C@H](C)Cl)N(C)C1 [CLINDAMYCIN]
Staphylococcus aureus [1]
  MIC: ≥ 8 µg/mL
Staphylococcus aureus [2]
  MIC: ≥ 8 µg/mL
Staphylococcus aureus [3]
  MIC: ≥ 8 µg/mL
Staphylococcus aureus [4]
  MIC: ≤ 0.5 µg/mL
Staphylococcus aureus [5]
  MIC: ≤ 0.5 µg/mL
Staphylococcus aureus [6]
  MIC: ≥ 8 µg/mL
Staphylococcus aureus [7]
  MIC: ≥ 8 µg/mL
Staphylococcus aureus [8]
  MIC: ≥ 8 µg/mL
Staphylococcus aureus [9]
  MIC: ≥ 8 µg/mL
Staphylococcus aureus [10]
  MIC: ≤ 0.5 µg/mL
Staphylococcus aureus [11]
  MIC: ≤ 0.5 µg/mL
Staphylococcus aureus [12]
  MIC: 0.25 µg/mL (≈ 0.588 µM)
Staphylococcus aureus [13]
  MIC: 0.125 µg/mL (≈ 0.294 µM)
